Source: ChEMBL document CHEMBL1132360, “N-Substituted (2,3-dihydro-1,4-benzodioxin-2-yl)methylamine derivatives as D(2) antagonists/5-HT(1A) partial agonists with potential as atypical antipsychotic agents” (J Med Chem, 1999)

Columns and labels:
[1] = biological target: T1, 5-hydroxytryptamine receptor 1A (Rattus norvegicus, UniProt P19327); experiment: Binding affinity towards 5-hydroxytryptamine 1A receptor from rat brain using [3H]-8-OH-DPAT as radioligand
T1 sequence (P19327 whole entry): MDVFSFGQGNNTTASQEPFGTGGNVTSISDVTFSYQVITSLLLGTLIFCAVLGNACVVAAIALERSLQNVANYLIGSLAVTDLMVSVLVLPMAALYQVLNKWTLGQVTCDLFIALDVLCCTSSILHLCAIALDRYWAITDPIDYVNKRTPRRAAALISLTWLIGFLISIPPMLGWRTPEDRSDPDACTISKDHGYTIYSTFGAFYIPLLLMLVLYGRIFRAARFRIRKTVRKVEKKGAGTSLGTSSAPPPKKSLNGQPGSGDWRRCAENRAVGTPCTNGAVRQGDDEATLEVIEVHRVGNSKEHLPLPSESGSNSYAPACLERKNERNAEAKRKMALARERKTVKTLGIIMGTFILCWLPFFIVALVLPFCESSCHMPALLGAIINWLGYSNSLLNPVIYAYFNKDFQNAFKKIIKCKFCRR

[2] = biological target: T2, Adrenergic receptor alpha-1 (Homo sapiens, UniProt P35348+P25100+P35368); experiment: Binding affinity towards Alpha-1 adrenergic receptor in human cortex membranes; type: cell membranes
T2 sequence (P35348 whole entry): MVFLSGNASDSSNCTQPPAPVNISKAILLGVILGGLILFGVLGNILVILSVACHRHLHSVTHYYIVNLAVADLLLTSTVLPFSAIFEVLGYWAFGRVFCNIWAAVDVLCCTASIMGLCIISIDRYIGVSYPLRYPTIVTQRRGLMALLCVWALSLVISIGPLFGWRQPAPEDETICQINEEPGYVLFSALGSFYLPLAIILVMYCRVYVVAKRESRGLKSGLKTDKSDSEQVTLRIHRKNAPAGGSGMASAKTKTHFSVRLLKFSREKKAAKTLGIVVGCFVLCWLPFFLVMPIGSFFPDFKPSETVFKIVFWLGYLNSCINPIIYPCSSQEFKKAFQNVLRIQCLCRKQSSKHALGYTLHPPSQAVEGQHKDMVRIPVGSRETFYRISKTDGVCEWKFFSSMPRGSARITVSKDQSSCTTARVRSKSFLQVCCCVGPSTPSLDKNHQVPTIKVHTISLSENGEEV
T2 sequence (P25100 whole entry): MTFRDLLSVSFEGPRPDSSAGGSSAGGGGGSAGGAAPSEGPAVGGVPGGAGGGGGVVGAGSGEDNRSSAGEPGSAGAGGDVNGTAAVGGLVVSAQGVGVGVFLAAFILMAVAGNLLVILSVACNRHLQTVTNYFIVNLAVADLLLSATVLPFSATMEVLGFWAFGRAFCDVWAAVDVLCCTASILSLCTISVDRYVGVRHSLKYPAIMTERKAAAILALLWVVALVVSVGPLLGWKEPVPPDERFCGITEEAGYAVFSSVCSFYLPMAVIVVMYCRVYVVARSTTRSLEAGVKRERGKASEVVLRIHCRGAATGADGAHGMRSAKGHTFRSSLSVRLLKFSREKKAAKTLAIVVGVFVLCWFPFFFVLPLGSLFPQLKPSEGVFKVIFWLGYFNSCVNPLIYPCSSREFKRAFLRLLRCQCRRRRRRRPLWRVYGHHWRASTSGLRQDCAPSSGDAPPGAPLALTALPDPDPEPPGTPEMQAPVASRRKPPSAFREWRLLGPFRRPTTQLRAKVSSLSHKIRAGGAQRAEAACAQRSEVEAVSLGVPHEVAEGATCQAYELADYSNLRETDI
T2 sequence (P35368 whole entry): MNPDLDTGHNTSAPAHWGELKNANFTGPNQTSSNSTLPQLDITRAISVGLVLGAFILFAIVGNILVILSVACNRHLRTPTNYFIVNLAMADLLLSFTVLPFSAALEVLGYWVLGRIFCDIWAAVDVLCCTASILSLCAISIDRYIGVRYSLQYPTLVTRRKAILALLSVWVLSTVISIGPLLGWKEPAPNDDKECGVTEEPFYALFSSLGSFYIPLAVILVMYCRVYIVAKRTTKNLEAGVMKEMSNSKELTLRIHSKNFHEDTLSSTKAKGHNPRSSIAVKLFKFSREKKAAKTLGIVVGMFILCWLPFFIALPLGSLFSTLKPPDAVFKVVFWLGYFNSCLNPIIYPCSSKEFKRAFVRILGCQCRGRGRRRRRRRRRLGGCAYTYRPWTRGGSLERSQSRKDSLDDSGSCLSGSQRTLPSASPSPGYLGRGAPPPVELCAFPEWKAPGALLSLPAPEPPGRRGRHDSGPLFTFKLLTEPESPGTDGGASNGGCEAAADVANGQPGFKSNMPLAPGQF

[3] = biological target: Adrenergic receptor alpha-1 (Homo sapiens) (UniProt P35348+P25100+P35368); experiment: Compound was tested for binding affinity towards Alpha-1 adrenergic receptor in human cortex membranes; type: cell membranes; details: concentration not given here
How it was run: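 Postmortem human cortex membranes (stored −80 °C, final in 50 mM Tris-HCl pH 7.6) incubated with [3H]prazosin 0.1 nM and compound at 10⁻⁶ M or 10 concentrations, 30 min at 30 °C; phentolamine 5 μM defines nonspecific binding. Bound ligand by filtration and scintillation counting; Ki from IC50 by Cheng–Prusoff, ±SEM; percentages are displacement at 10⁻⁶ M.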

[4] = biological target: T3, 5-hydroxytryptamine receptor 1A (Rattus norvegicus) (UniProt P19327); experiment: The compound was tested binding affinity against 5-hydroxytryptamine 1A receptor from rat brain using [3H]8-OH-DPAT as radioligand at 10e-6 M.
T3 sequence (whole entry): T1 sequence (P19327 whole entry)
How it was run: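 Adult male CD rat hippocampal membranes (endogenous 5-HT removed by 37 °C, 10 min incubation) in 50 mM Tris-HCl pH 7.7 plus CaCl2, ascorbate, pargyline; incubated with 2 nM [3H]8-OH-DPAT and test compound at 10⁻⁶ M, 30 min, 25 °C; 10 μM 5-HT defines nonspecific binding. Specific binding with and without compound gives percent displacement.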

Mus musculus [5] = experiment: Antagonistic activity against apomorphine induced climbing in the mouse after po administration; type: functional
How it was run: (§1)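 Male CD1 mice (20–25 g), groups of 10, dosed po with compound or vehicle ([…]) at set times before apomorphine 0.88 mg/kg sc. Each mouse placed in an inverted open-ended wire cage; climbing scored 0–2 at 10 and 20 min after apomorphine.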

Rattus norvegicus = experiment: The compound was tested in vivo for induction of catalepsy in rat after ip administration; type: functional
How it was run: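 Male rats (130–190 g), groups of five, injected ip with compound solution (1 mL/kg). Catalepsy assessed at three times by placing each paw on a 45 mm rubber bung; a paw held 15 s scores 1 (group maximum 20 = 100%). ED50 from percent catalepsy at the final reading, by adapted Litchfield–Wilcoxon.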

Mus musculus [6] = experiment: The compound was tested for antagonistic activity against apomorphine induced climbing in the mouse, percentages are for reduction in climbing after peroral administration; type: functional; details: po
How it was run: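 Groups of 10 male CD1 mice (20–25 g) dosed po with test compound or vehicle at set times before apomorphine 0.88 mg/kg sc. Mice were placed singly in inverted wire cages and climbing was scored 0–2 at 10 and 20 min after apomorphine. Percent reduction in climbing is given at the stated dose.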

Mus musculus [7] = experiment: Percent reduction in apomorphine induced climbing in mouse at 50 mg/Kg of compound given perorally; type: functional
How it was run: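 Male CD1 mice (20–25 g), groups of 10, given compound po (vehicle 0.1 mL/kg) at 50 mg/kg before apomorphine 0.88 mg/kg sc. Climbing in inverted open-ended wire cages scored 0–2 at 10 and 20 min after apomorphine; percent reduction in climbing at that dose reported.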

Mus musculus [8] = experiment: The compound was tested for antagonistic activity against apomorphine induced climbing in the mouse after po administration; type: functional; how it was run: as §1

SMILES | Ki [1] | Ki [2] | ED50 (Mus musculus [5]) | ED50 (Rattus norvegicus) | also measured
CC1(CNCC2CCN(c3ncccn3)CC2)COc2ccccc2O1 (centres undefined) | 0.195 µM | 0.132 µM |  |  | 
c1ccc(N2CCC(CNCC3COc4ccccc4O3)CC2)nc1 (stereo in doubt; 12) [listing 1 of 2 here] |  |  |  |  | inhibition [3]: 98%; inhibition [4]: 98%
c1cnc(N2CCC(CNC[C@H]3COc4ccccc4O3)CC2)nc1 | 0.0027 µM | 0.018 µM | 9 mg/kg | 44 mg/kg | 
c1ccc(N2CCC(CNCC3COc4ccccc4O3)CC2)cc1 (centres undefined) | 0.029 µM | 0.047 µM | 39 mg/kg |  | 
COc1ccccc1N1CCC(CNCC2COc3cccc(O)c3O2)CC1 (centres undefined) |  | > 0.5 µM | 33 mg/kg |  | inhibition [4]: 94%
COc1cccc2c1OC(CNCC1CCN(c3ncccn3)CC1)CO2 (centres undefined) | 0.0006 µM | 0.0023 µM | 2.4 mg/kg |  | 
Cc1cc2c(s1)Nc1ccccc1N=C2N1CCN(C)CC1 [OLANZAPINE] |  |  | 4.87 mg/kg | 6.07 mg/kg | 
COc1ccccc1N1CCC(CNCC2COc3cccc(F)c3O2)CC1 (centres undefined) | 0.016 µM | 0.012 µM | 4 mg/kg | 23 mg/kg | 
c1ccc2c(c1)OCC(CNCC1CCN(c3cccc4c3OCC4)CC1)O2 (centres undefined) | 0.003 µM | 0.033 µM | 18 mg/kg | 107 mg/kg | 
COc1ccccc1N1CCC(CNC[C@H]2COc3ccccc3O2)CC1 | 0.008 µM | 0.023 µM | 7 mg/kg | 50 mg/kg | 
c1cnc(NCC2CCN(CC3COc4ccccc4O3)CC2)nc1 (stereo in doubt; 9) | 0.463 µM | 0.208 µM |  |  | 
c1ccc(N2CCC(CNCC3COc4ccccc4O3)CC2)nc1 (stereo in doubt; 13) [listing 1 of 2 here] |  |  |  |  | inhibition [3]: 84%; inhibition [4]: 82%
Cc1nc2n(c(=O)c1CCN1CCC(c3noc4cc(F)ccc34)CC1)CCCC2 [RISPERIDONE] |  |  |  | 1.75 mg/kg | ED50 (Mus musculus [6]): 0.3 mg/kg
c1cnc(NCCCNCC2COc3ccccc3O2)nc1 (centres undefined) | 0.0031 µM |  | 6 mg/kg |  | 
Clc1ccccc1N1CCC(CNCC2COc3ccccc3O2)CC1 (centres undefined) | 0.017 µM | 0.094 µM |  |  | 
c1ccc(N2CCC(CNCC3COc4ccccc4O3)CC2)nc1 (stereo in doubt; 13) [listing 2 of 2 here] |  |  |  |  | Reduction (Mus musculus [7]): 55%
c1cnc(NCC2CCN(CC3COc4ccccc4O3)CC2)nc1 (stereo in doubt; 8) | 0.021 µM | 0.023 µM |  |  | 
c1ccc2c(c1)OCC(CNCC1CCN(c3cccc4c3OCCO4)CC1)O2 (centres undefined) | 0.018 µM | 0.038 µM | 32 mg/kg | > 200 mg/kg | 
COc1cccc(N2CCC(CNCC3COc4ccccc4O3)CC2)c1 (centres undefined) |  |  |  |  | Reduction (Mus musculus [8]): 45%
CN(CC1CCN(c2ncccn2)CC1)CC1COc2ccccc2O1 (centres undefined) |  | 0.348 µM |  |  | inhibition [4]: 85%
O=C(CCCN1CCC(O)(c2ccc(Cl)cc2)CC1)c1ccc(F)cc1 [HALOPERIDOL] |  |  |  | 0.44 mg/kg | ED50 (Mus musculus [6]): 0.16 mg/kg
c1ccc(N2CCC(CNCC3COc4ccccc4O3)CC2)nc1 (stereo in doubt; 12) [listing 2 of 2 here] |  |  | 23 mg/kg |  | 
c1cnc(N2CCC(CNC[C@@H]3COc4ccccc4O3)CC2)nc1 | 0.025 µM | 0.117 µM |  |  | Reduction (Mus musculus [7]): 77%
COc1cccc2c1OCC(CNCC1CCN(c3ncccn3)CC1)O2 (centres undefined) | 0.128 µM | 0.234 µM |  |  | 
COc1ccc(N2CCC(CNCC3COc4ccccc4O3)CC2)cc1 (centres undefined) | 0.015 µM | 0.044 µM | 11 mg/kg |  | 
CC1Oc2ccccc2OC1CNCC1CCN(c2ncccn2)CC1 (centres undefined) | > 0.5 µM | > 0.5 µM | 134 mg/kg | 775 mg/kg | 
COc1ccccc1NCC1CCN(CC2COc3ccccc3O2)CC1 (centres undefined) | 0.02 µM | 0.02 µM | 62 mg/kg |  | 
COc1ccccc1N1CCC(CNC[C@@H]2COc3ccccc3O2)CC1 | 0.037 µM | 0.074 µM | 38 mg/kg |  | 
CN1CCN(C2=Nc3cc(Cl)ccc3Nc3ccccc32)CC1 [CLOZAPINE] |  |  |  | 33.9 mg/kg | ED50 (Mus musculus [6]): 9.5 mg/kg
